Measured values: ChEMBL document CHEMBL1157835, “Synthesis and evaluation of verticipyrone analogues as mitochondrial complex I inhibitors” (Bioorg Med Chem, 2010)
pIC50: −log10 of the molar value.

Legend:
[1] = Inhibition of NADH oxidase from beef heart submitochondrial particles by spectrophotometry; set-up: species or system Bos taurus
In short: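 Bovine heart inverted SMP, stored in 0.25 M sucrose/10 mM Tris-HCl pH 7.4 at −80 °C, diluted to 0.5 mg/mL and activated with 300 NADH. Assayed at 30 °C in 50 mM Hepes pH 7.5, 5 mM MgCl2, 30 μg protein. SMP pre-equilibrated with inhibitor 5 min, then 50 μM NADH added. Rates from the linear part of the trace at 340 nm. Ethanol ≤2%.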

[2] = Inhibition of NADH-ubiquinone oxidoreductase from beef heart submitochondrial particles by spectrophotometry; set-up: species or system Bos taurus
In short: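 Bovine heart inverted SMP, activated with 300 NADH, 30 μg protein, 30 °C. 5 min inhibitor pre-equilibration, then 50 μM NADH added. Read at 340 nm. […] IC50 is the final concentration giving 50% inhibition; mean ± SD of three independent experiments.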

[3] = Inhibition of mitochondrial complex 1 in human MCF7 cells assessed as concentration required to obtain half maximal lactate production after 3 hrs by spectrophotometry; type: cell-based; conditions: MCF7, 3 h
In short: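 MCF-7 cells seeded at 2 × 10^5 per well and grown 24 h to about 50% confluence, then rinsed. Compounds given in Krebs-Ringer buffer for 3 h, with buffer controls. Supernatant lactate measured by ΔOD at 363 nm (ε 9.1 mM−1 cm−1). IC50 is the dose giving 50% of maximal lactate production. Points are the mean ± SD of triplicates; experiments repeated at least three times.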

MCF7 = assay: Cytotoxicity against human MCF7 cells by MTT assay; type: functional, cell-based
In short: (§1)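 MTT growth assay. MCF-7, A-549 and 3LL cells grown in RPMI-1640; CRL-2365 and CRL-2366 grown in DMEM. All media had 10% FBS, penicillin G (100 U/mL) and streptomycin (100 μg/mL).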

MCF-10A = assay: Cytotoxicity against human MCF10A cells by MTT assay; type: functional, cell-based
In short: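 MTT growth assay on MCF-10A cells grown in Mammary Epithelial Growth Medium following the supplier protocol.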

[4] = Cytotoxicity against human CRL2365 cells by MTT assay; type: functional, cell-based; in short: as §1
[5] = Cytotoxicity against human CRL2366 cells by MTT assay; type: functional, cell-based; in short: as §1
A549 = assay: Cytotoxicity against human A549 cells by MTT assay; type: functional, cell-based; in short: as §1
[6] = Cytotoxicity against mouse 3LL cells by MTT assay; type: functional, cell-based; in short: as §1

Structure (SMILES) | pIC50 [1] | pIC50 [2] | pIC50 [3] | pIC50 (MCF7) | pIC50 (MCF-10A) | pIC50 [4] | pIC50 [5] | pIC50 (A549) | pIC50 [6]
CCCCCCCC[C@](C)(O)CCc1oc(C)c(C)c(=O)c1C | 7.32 | 6.87 | – | – | – | – | – | – | –
CCCCCCCCC(C)(O)CCc1[nH]c(=O)c(C)c(O)c1C (racemic) | 5.37 | 5.90 | – | – | – | – | – | – | –
CCCCCCCCCC(O)Cc1oc(OC)c(C)c(=O)c1C (stereo not given) | 7.19 | 6.64 | 6.05 | 4.63 | 5.00 | 4.52 | < 4.51 | 4.68 | 4.65
CCCCCCCCC(C)(O)CCc1oc(=O)c(C)c(O)c1C (racemic) | 4.87 | 4.78 | 5.31 | < 4.51 | < 4.51 | < 4.51 | < 4.51 | < 4.51 | < 4.51
CCCCCCCC[C@@](C)(O)CCc1oc(OC)c(C)c(=O)c1C | 7.34 | 6.88 | 6.52 | 5.48 | 5.28 | 5.48 | 5.57 | 5.28 | 6.41
CCCCCCCC[C@](C)(O)CCc1oc(=O)c(C)c(O)c1C | 4.97 | 4.88 | 4.78 | < 4.51 | < 4.51 | < 4.51 | < 4.51 | < 4.51 | < 4.51
CCCCCCCC[C@@](C)(O)CCc1oc(=O)c(C)c(O)c1C | 4.83 | 4.72 | 5.07 | < 4.51 | < 4.51 | < 4.51 | < 4.51 | < 4.51 | < 4.51
COc1oc(CC(O)CCCCCOc2ccc(-c3ccccc3)cc2)c(C)c(=O)c1C (stereo not given) | 7.44 | 6.99 | 6.47 | 4.76 | 5.04 | 4.91 | 4.71 | 4.77 | 4.87
CCCCCCCC[C@](C)(O)CCc1oc(OC)c(C)c(=O)c1C | 7.36 | 6.90 | 6.74 | – | 5.25 | 5.62 | 5.48 | 5.39 | 6.47
COc1oc(CC(O)CCCCCCc2ccccc2)c(C)c(=O)c1C (stereo not given) | 7.14 | 6.59 | 6.06 | < 4.57 | 4.82 | < 4.57 | < 4.57 | < 4.57 | 4.76
CCCCCCCCC(C)(O)CCc1oc(OC)c(C)c(=O)c1C (racemic) | 7.28 | 6.82 | 6.42 | – | – | – | – | – | –
CCCCCCCC[C@@](C)(O)CCc1oc(C)c(C)c(=O)c1C | 7.29 | 6.84 | – | – | – | – | – | – | –
CCCCCC[C@H]1C(=O)O[C@H](C)[C@H](NC(=O)c2cccc(NC=O)c2O)C(=O)O[C@@H](C)[C@@H]1OC(=O)CC(C)C [ANTIMYCIN A] | – | – | > 6.82 | – | – | – | – | – | –
COc1oc(CC(O)CCCCCOc2ccccc2)c(C)c(=O)c1C (stereo not given) | 6.66 | 6.23 | – | – | – | – | – | – | –
CCCCCCCCC(C)(O)CCc1oc(C)c(C)c(=O)c1C (racemic) | 7.26 | 6.74 | 6.03 | < 4.51 | < 4.51 | < 4.51 | < 4.51 | < 4.51 | < 4.51
CCCCC(O)Cc1oc(OC)c(C)c(=O)c1C (stereo not given) | < 4.70 | < 4.60 | < 4.70 | – | – | – | – | – | –
